Runt-CBFb FRET – blocks binding of human RUNX1 Runt domain to CBFb; Q01196+Q13951; Cerulean-Runt/Venus-CBFb FRET ratio 530/480, 1 h; inhibition, % at 20 µM; 220,000 compounds, 0.46% hits; AID 1496;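 active = inhibition over about 50% at 20 µM in the single-dose screen, limit read from the data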;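 also: 0% = DMSO wells and 100% = excess unlabeled CBFb competitor control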
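System: Cerulean-labeled Runt domain protein | Quantity: 100 nM of each labeled protein | Schedule: 1 h compound exposure, room temperature | Detection: Fluorescence energy transfer, 422 nm excitation, 530/480 nm emission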
RBBP9 inh – human RBBP9 hydrolase inhibition; O75884; AID 1515; 220,000 compounds, 0.2% hits; inhibition, % at 7.94 µM; recombinant RBBP9, FP-Rh probe fluorescence polarization;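 active = inhibition above the campaign mean of all tested compounds plus 3 SD, cut at about 14% in these data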;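 also: plate controls were DMSO wells with RBBP9 for no effect and wells lacking RBBP9 protein for full effect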
Target sequence (O75884 whole entry, looked up): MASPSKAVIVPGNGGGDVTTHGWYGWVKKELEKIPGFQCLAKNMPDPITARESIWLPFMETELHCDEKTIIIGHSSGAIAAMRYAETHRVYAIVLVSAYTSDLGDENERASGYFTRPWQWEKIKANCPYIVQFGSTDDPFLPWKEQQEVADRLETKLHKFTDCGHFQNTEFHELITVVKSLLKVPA
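System: RBBP9 protein / Quantity: 2.5 µM RBBP9 dispensing solution, before mixing / Also added: Serine-hydrolase probe FP-Rh, 375 nM pre-mixing / Dosing: 7.94 µM single dose, 0.794% DMSO / Timing: enzyme-compound preincubation 30 min, then probe labeling 45 min, 25 °C / Signal: FP readout at 525/598 nm / Controls: DMSO-treated enzyme wells and wells lacking RBBP9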
M18AAP inhibitor – blocks P. falciparum M18 aspartyl aminopeptidase; recombinant PfM18AAP, H-Glu-NHMec fluorogenic cleavage; inhibition, % at 7.35 µM; 290,000 compounds, 1.2% hits; AID 1822;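 active = inhibition above the campaign mean inhibition over all tested compounds plus 3 SD, cut at about 28% in these data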;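 also: 0% = plate median of test compound wells and 100% = 2 mM ZnCl2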
Hck-Nef inh – inhibitors of human Hck kinase activated by Nef; P08631; Recombinant Hck-YEEI plus Nef, Z-Lyte FRET kinase assay; inhibition, % at 20 µM; 220,000 compounds, 0.68% hits;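 active = Hck-Nef kinase inhibition above about 50%, limit read from the data; inactive = inhibition below that limit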;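 also: 0% = DMSO with Hck plus Nef and 100% = Hck alone without Nef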
Runt-SMMHC FRET – inhibitors of human RUNX1 Runt domain binding to CBFb-SMMHC; inhibition, % at 20 µM; Cerulean-Runt/Venus-CBFb-SMMHC FRET ratio 530/480, 1 h; 220,000 compounds, 0.74% hits;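 active = mean inhibition across duplicate retests at 20 µM reaching about 50%, limit read from the data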;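 also: 0% = DMSO wells and 100% = wells with excess untagged CBFb-SMMHC; inhibitors lower the FRET ratio by blocking Runt binding to CBFb-SMMHC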
RanGTP-Impb inh – disruptors of Ran-importin-beta complex formation – biochemical, FRET, CFP-Ran, YFP-importin-beta, homogeneous, primary screen; cell-free CFP-Ran/YFP-importin-beta FRET ratio; inhibition, % (no concentration beside the values); 300,000 compounds, 1.1% hits; AID 2216;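 active = more than half of the replicate wells show a fall in the fluorescence ratio signal beyond about 16%, limit read from the data, passing the limit was not always enough; inconclusive = exactly half of the replicate wells pass the set limit; inactive = fewer than half of replicates pass the limit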;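 also: 0% = DMSO wells and 100% = Ran loaded with GDP instead of GTP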
Starred values were filed as active, the others as inactive. Most compounds without a hit are left out; they make up all but 2.9% or so of the library.

What do the screens show for `CCCCn1c(N)c(C(=O)NCCN2CCOCC2)c2nc3ccccc3nc21`?
Runt-CBFb FRET: 20.9; RBBP9 inh: -3.8; M18AAP inhibitor: 15.1; Hck-Nef inh: 42.5; Runt-SMMHC FRET: 65.0*; RanGTP-Impb inh: 83.3*

What do the screens show for `O=C1NC(=O)N(c2cccc(Br)c2)C(=O)/C1=C/c1ccsc1`?
Runt-CBFb FRET: 17.9; RBBP9 inh: -8.1; M18AAP inhibitor: 1.7; Hck-Nef inh: 30.2; Runt-SMMHC FRET: 17.4; RanGTP-Impb inh: 8.1

How did Cc1cc(/C=C2\C(=O)NC(=O)N(c3ccccc3F)C2=O)c(C)n1-c1cc(C(=O)O)cc(C(=O)O)c1 do in these assays?
M18AAP inhibitor: 30.1*; RanGTP-Impb inh: 11.6

How did O=C(NCCN1CCOCC1)c1ccc(Cl)nc1Cl do in these assays?
Runt-CBFb FRET: 0.0; RBBP9 inh: 1.6; M18AAP inhibitor: -6.9; Hck-Nef inh: 8.2; Runt-SMMHC FRET: 0.4; RanGTP-Impb inh: 10.2

What do the screens show for `Cc1c(-c2cccc(Cl)c2)nc2ccccc2c1C(=O)N1CCC2(CC1)OCCO2`?
M18AAP inhibitor: -8.8; RanGTP-Impb inh: 1.1

Results for COc1ccc(CCNC(=O)c2c(N)n(CCN3CCOCC3)c3nc4ccccc4nc23)cc1 ?
Runt-CBFb FRET: 66.8*; RBBP9 inh: -1.9; M18AAP inhibitor: -6.1; Hck-Nef inh: 46.8; Runt-SMMHC FRET: 83.0*; RanGTP-Impb inh: 69.3*

What do the screens show for `CN1C(=O)C(=Cc2ccc(-c3cccc(Cl)c3)o2)C(=O)N(C)C1=O`?
Runt-CBFb FRET: 2.7; RBBP9 inh: -11.2; M18AAP inhibitor: -1.7; Hck-Nef inh: 25.6; Runt-SMMHC FRET: -2.3; RanGTP-Impb inh: 2.5

How did CN1CCN(c2ccc(N)c(N3CCN(C)CC3)c2)CC1 do in these assays?
Runt-CBFb FRET: -0.6; RBBP9 inh: 8.5; M18AAP inhibitor: 29.8*; Hck-Nef inh: 0.6; Runt-SMMHC FRET: -12.9; RanGTP-Impb inh: -0.4

How did O=C(NC1CCCCC1)[C@@H]1CC=C[C@@H]2CCN(Cc3ccccc3)C(=O)[C@@H]21 do in these assays?
RanGTP-Impb inh: -0.4

How did N/C(=N\N=C/c1ccc(-c2ccc(O)c(C(=O)O)c2)o1)N[N+](=O)[O-] do in these assays?
Runt-CBFb FRET: 45.8; RBBP9 inh: -5.9; M18AAP inhibitor: 31.5*; Hck-Nef inh: 10.2; Runt-SMMHC FRET: 31.3; RanGTP-Impb inh: -2.5

How did Cc1ccc(Sc2ccc(C=C3C(=O)N(C)C(=O)N(C)C3=O)o2)cc1 do in these assays?
Runt-CBFb FRET: 7.8; RBBP9 inh: -5.2; M18AAP inhibitor: -3.1; Hck-Nef inh: 70.3*; Runt-SMMHC FRET: -5.8; RanGTP-Impb inh: inconclusive

What do the screens show for `Cc1cc(/C=C2\C(=O)NC(=O)N(c3ccc(F)cc3)C2=O)c(C)n1-c1cccc(C(=O)O)c1`?
Runt-CBFb FRET: 6.8; RBBP9 inh: -4.5; M18AAP inhibitor: 13.1; Hck-Nef inh: 28.9; Runt-SMMHC FRET: 0.6; RanGTP-Impb inh: 3.1

How did O=C1NC(=O)N(c2ccccc2)C(=O)/C1=C\c1ccc([N+](=O)[O-])o1 do in these assays?
Runt-CBFb FRET: 11.4; RBBP9 inh: -11.5; M18AAP inhibitor: 17.0; Hck-Nef inh: 55.1*; Runt-SMMHC FRET: 8.2; RanGTP-Impb inh: -1.7

Results for O=[N+]([O-])c1cccnc1N1CCCNCC1 ?
M18AAP inhibitor: 5.9; RanGTP-Impb inh: -3.1

What do the screens show for `O=C1NC(=O)C(=Cc2ccc(-c3cc(Cl)ccc3[N+](=O)[O-])o2)C(=O)N1`?
Runt-CBFb FRET: 38.7; RBBP9 inh: -6.8; M18AAP inhibitor: 19.6; Hck-Nef inh: 61.1*; Runt-SMMHC FRET: 36.8; RanGTP-Impb inh: -0.8

How did COc1ccc(C)cc1NC1=NCCCS1 do in these assays?
Runt-CBFb FRET: 1.0; RBBP9 inh: -6.5; M18AAP inhibitor: -8.2; Hck-Nef inh: 23.5; Runt-SMMHC FRET: -0.4; RanGTP-Impb inh: -2.2

How did O=C1NC(=O)C2=Cc3ccc(O)cc3OC2(O)N1 (configuration not stated) do in these assays?
Runt-CBFb FRET: 3.4; RBBP9 inh: 6.5; M18AAP inhibitor: 15.9; Hck-Nef inh: 18.8; Runt-SMMHC FRET: 90.0*

What do the screens show for `O=C1NC(=O)N(c2ccccc2)C(=O)/C1=C\C=C\c1ccccc1`?
Runt-CBFb FRET: 37.2; RBBP9 inh: 0.8; M18AAP inhibitor: -10.9; Hck-Nef inh: 13.5; Runt-SMMHC FRET: 55.4*; RanGTP-Impb inh: 0.2
